Assay outcomes as filed in PubChem.
ZTA DNA inh: counter-screen for EBNA-1 inhibitors: inhibitors of Epstein-Barr virus ZTA. AID 2234. ZTA-DNA binding, fluorescence polarization. P03206. 320,000 compounds, 0.15% hits. inhibition, % at 11 µM; in the data active means inhibition above about 33%
Target sequence (P03206 whole entry, looked up): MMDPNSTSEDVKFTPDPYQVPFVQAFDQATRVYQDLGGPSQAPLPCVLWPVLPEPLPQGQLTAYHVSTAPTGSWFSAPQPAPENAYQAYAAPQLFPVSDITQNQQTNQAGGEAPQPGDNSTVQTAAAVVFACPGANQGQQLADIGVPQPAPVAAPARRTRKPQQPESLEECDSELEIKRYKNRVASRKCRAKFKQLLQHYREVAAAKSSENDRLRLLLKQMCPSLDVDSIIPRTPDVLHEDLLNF
EBNA-1 inhibitor: blocks EBNA-1 binding to DNA; inhibition, % at 14.8 µM; 300,000 compounds, 0.34% hits; AID 1950; EBNA-1 DNA binding, fluorescence polarization; in the data active means inhibition above about 28%
EBV gp42 inh: EBV gp42 inhibition | 220,000 compounds, 0.42% hits | inhibition, % (tested at 21.74 µM) | Fluorescence polarization binding assay, mP read-out | Q1HVG2; in the data active means inhibition above about 50%
Target sequence (Q1HVG2 whole entry, looked up): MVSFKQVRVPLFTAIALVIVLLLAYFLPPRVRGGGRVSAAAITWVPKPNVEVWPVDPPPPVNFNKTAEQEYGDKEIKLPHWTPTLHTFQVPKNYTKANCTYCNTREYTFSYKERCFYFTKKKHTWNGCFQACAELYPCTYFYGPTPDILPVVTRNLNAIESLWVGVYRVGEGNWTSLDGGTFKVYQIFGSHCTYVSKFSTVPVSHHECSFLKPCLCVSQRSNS
HCV NS3 hel inh: HCV NS3 helicase inhibition | NS3 helicase DNA unwinding, Cy5 molecular beacon fluorescence | AID 1800 | inhibition, % at 10.9 µM | 290,000 compounds, 0.56% hits;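 active means inhibition above the mean of all tested compounds plus 3 SD, set per campaign, cut at about 35% in these data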
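System: HCV NS3 helicase fragment; control set: DMSO and thioflavine S; technique: Cy5 fluorescence at 0 and 60 min, beacon hairpin quenching; reagent: beacon DNA duplex substrate plus ATP; replicates: singlicate; schedule: 1 h reaction at 25 °C, ATP-initiated; medium: MOPS buffer pH 6.5 with MgCl2, DTT, Tween20, BSA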
HCV core dimer: HCV core protein dimerization inhibition; 300,000 compounds, 0.33% hits; AID 1899; TR-FRET GST/Flag-core106 dimerization, 1536-well; inhibition, % at 5 µM;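 active means inhibition above the mean of all tested compounds plus 3 SD, set per screening campaign, cut at about 45% in these data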
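Assay system: tagged HCV core106 pair (GST and Flag); medium: KF-containing HEPES buffer, pH 7.45, DTT, CHAPS, BSA; also added: Eu donor and XL665 acceptor anti-tag antibodies; dosing: 5 µM single dose; timing: compound-protein-antibody incubation 4 h at 22.5 °C; signal: TR-FRET 671 and 617 nm emission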
GPR7 antagonist: human neuropeptides B/W receptor 1 antagonism. P48145. GPR7-expressing cells, fluorescence antagonist assay. inhibition, % at 4.4 µM. 290,000 compounds, 1.1% hits; in the data active means inhibition above about 16%, passing the limit was not always enough;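 further: cells stimulated with the agonist NPW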
GPR7 antag conf: confirmation of human GPR7 antagonists | shares compounds with GPR7 antagonist | GPR7-expressing cells, calcium fluorescence antagonist mode | inhibition, % at 4.4 µM | 2,400 compounds, 52% hits; in the data active means inhibition above about 24%;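 further: stimulated with the GPR7 agonist NPW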
MCHR1 antagonist: MCHR1 (human) antagonism in GPR7 counter-screen; shares compounds with GPR7 antagonist; MCHR1-expressing cells, fluorescence antagonist assay; inhibition, % at 4.4 µM; 2,400 compounds, 62% hits; AID 2148; in the data active means inhibition above about 22%
Large screens that a line does not name were inactive (follow-up assays come after a bar, where shown). A selection: hits, their analogues and other compounds. The true share with any hit is near 2.3%.

COc1ccc(CC(=O)NCC2CCCN(Cc3cc(OC)cc(OC)c3)C2)cc1 (centres undefined)	none (no result: EBV gp42 inh)
COc1cccc(CC2(CO)CCCN(Cc3c(C)cc(C)cc3-n3cccn3)C2)c1 (centres undefined)	none (no result: GPR7 antagonist) | MCHR1 antagonist inactive
O=C1c2ccccc2C(=O)C1(O)O	none (no result: EBNA-1 inhibitor, EBV gp42 inh, HCV NS3 hel inh, HCV core dimer, GPR7 antagonist)
CCOc1ccc(-n2c(SCc3nc(-c4ccc(C)cc4)no3)nnc2-c2ccncc2)cc1	GPR7 antagonist 37 | GPR7 antag conf 29 | MCHR1 antagonist 31
COc1ccccc1C(=O)Nc1cc(-c2nn3c(C)nnc3s2)ccc1C	none (no result: ZTA DNA inh, EBNA-1 inhibitor, EBV gp42 inh, HCV core dimer)
CN(C)c1ccc(/C=N/N2C(=S)SC(C)(C)C2N(O)C(=O)Nc2ccc([N+](=O)[O-])cc2)cc1 (centres undefined)	none
CCOC(=O)c1c(NC(=O)c2cccnc2)sc(C(C)=O)c1C	GPR7 antagonist 23 | GPR7 antag conf inactive | MCHR1 antagonist inactive
Cc1cccc(OCCCC(=O)NNC(=O)c2ccc(F)cc2)c1	none (no result: EBNA-1 inhibitor, EBV gp42 inh, HCV NS3 hel inh, HCV core dimer, GPR7 antagonist)
Cc1cccc(N2CCN(C(=O)CSc3nnnn3C3CC3)CC2)c1C	none (no result: EBNA-1 inhibitor, EBV gp42 inh, HCV NS3 hel inh, HCV core dimer, GPR7 antagonist)
CCOC(=O)C1CCN(CCC(=O)Nc2ccccc2)CC1	GPR7 antagonist 51 | GPR7 antag conf inactive | MCHR1 antagonist inactive
COc1ccc(N2C(=O)CC(Sc3nc4ccccc4s3)C2=O)cc1OC (centres undefined)	none
COc1ccccc1N1CCN(S(=O)(=O)c2ccc3c(c2)oc(=O)n3C)CC1	GPR7 antagonist 30 (no result: EBV gp42 inh) | GPR7 antag conf inactive | MCHR1 antagonist inactive
CCC(NC(=O)c1ccc2nc(Cc3ccc(OC)cc3)oc2c1)c1ccncc1 (centres undefined)	GPR7 antagonist 46 (no result: EBV gp42 inh) | GPR7 antag conf 39 | MCHR1 antagonist 70
COc1ccc(NC(=O)CN(C)C(=O)c2cccc(S(=O)(=O)N3CCN(Cc4ccccc4)CC3)c2)cc1	GPR7 antagonist 35 (no result: EBV gp42 inh) | GPR7 antag conf 31 | MCHR1 antagonist 46
CCN(CC)c1ccc(C=Nc2ccc(C)cc2)c(O)c1	none
CC(=O)C1=C(O)C(=O)N(Cc2ccccc2)C1c1cccc([N+](=O)[O-])c1 (centres undefined)	none (no result: EBV gp42 inh)
C/C(=C\c1cccc(Br)c1)C(=O)c1c(C)cc(C)[nH]c1=O	none (no result: EBV gp42 inh)
COc1ccc(C(=O)CC(=O)C(=O)Nc2ccc(OC)c(Cl)c2)cc1	none (no result: EBV gp42 inh)
COc1cc2c(cc1NC(=O)CN1C(=O)NC3(CCc4ccccc43)C1=O)oc1ccccc12 (centres undefined)	EBV gp42 inh 62, GPR7 antagonist 33 | GPR7 antag conf 59 | MCHR1 antagonist 57
O=C(CCC1CCCCC1)Nc1ccccc1C(=O)N1CCOCC1	none
Cc1cc(S(=O)(=O)Nc2ccc(C(=O)NCCCN3CCCC3=O)cc2)ccc1F	none (no result: EBV gp42 inh, HCV NS3 hel inh, GPR7 antagonist)
CCSc1nsc(NC(=O)Nc2ccc(F)cc2F)n1	GPR7 antagonist 54 (no result: EBV gp42 inh) | GPR7 antag conf 52 | MCHR1 antagonist 55
CCOc1ccc(NC(=O)Nc2nc(SCC)ns2)cc1	GPR7 antagonist 25 (no result: EBV gp42 inh) | GPR7 antag conf 33 | MCHR1 antagonist 66
CC(C)(C)NC(=O)CCN(/N=C/c1ccccc1F)C1=NS(=O)(=O)c2ccccc21	none (no result: EBV gp42 inh)
Cc1cc(C)nc(NC(=O)c2csnn2)c1	none
Cc1ccc(-n2c(SCC(N)=O)nnc2-c2ccc(S(=O)(=O)N3CCCCC3)cc2)c(C)c1	GPR7 antagonist 35 | GPR7 antag conf 45 | MCHR1 antagonist inactive
CCOc1ccc(S(=O)(=O)N2CCN(Cc3ccccc3)CC2)cc1	GPR7 antagonist 28 (no result: EBV gp42 inh) | GPR7 antag conf inactive | MCHR1 antagonist 28
Cc1ccc2c(c1)Oc1ccc(NC(=O)CCl)cc1C(=O)N2	none
Cc1ccc2sc(N(CCCN(C)C)C(=O)CN3C(=O)c4ccccc4C3=O)nc2c1C	GPR7 antagonist 27 | GPR7 antag conf 60 | MCHR1 antagonist 56
Cc1cc(/C=C2\SC(=O)N(C)C2=O)c(C)n1-c1ccc(O)cc1	none (no result: EBV gp42 inh)
